Drawing on ChEMBL document CHEMBL4033784, “Discovery of 1,5-Diphenylpyrazole-3-Carboxamide Derivatives as Potent, Reversible, and Selective Monoacylglycerol Lipase (MAGL) Inhibitors” (J Med Chem, 2018), this text covers inhibition and Activity for 1 molecule.

Active and inactive are the calls of the source.

Experiment [1] concerns the target T1, Monoglyceride lipase (Homo sapiens) (UniProt Q99685).
T1 sequence (whole entry): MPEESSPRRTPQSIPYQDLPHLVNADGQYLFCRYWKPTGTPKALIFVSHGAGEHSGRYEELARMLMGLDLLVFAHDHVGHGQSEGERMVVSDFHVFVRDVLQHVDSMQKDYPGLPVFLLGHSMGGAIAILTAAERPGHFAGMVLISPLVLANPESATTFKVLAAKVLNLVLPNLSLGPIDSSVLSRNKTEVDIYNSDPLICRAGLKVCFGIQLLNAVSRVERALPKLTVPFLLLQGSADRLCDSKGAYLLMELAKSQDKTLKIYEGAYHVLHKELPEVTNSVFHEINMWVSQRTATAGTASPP
The settings on record: 20 uM.

Experiment [2] addresses T1, Monoglyceride lipase (Homo sapiens). The conditions noted are these: 20 uM. This is another data set of the same source.
The subject of experiment [3] is Mus musculus. Description: Antinociceptive activity in oxaliplatin-induced neuropathic pain 4r5CD-1 albino mouse model assessed as reduction in licking latency at 10 mg/kg, po treated on day 15 post oxaliplatin treatment measure at 30 mins post dose by cold plate test. Format: functional, organism-based. The method, boiled down: (§1)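 Male CD-1 mice (22–25 g) received oxaliplatin 2.4 mg/kg i.p. in 5% glucose on days 1-2, 5-9, 12-14. On day 15 a single p.o. dose (10 or 30 mg/kg) suspended in CMC was given. Cold plate at 4 °C ± 1 °C, 60 s cut-off, latency to first paw lick or lift timed after dosing. 10 mice per group over 2 sets, mean ± S.E.M., one-way ANOVA with Bonferroni.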

Experiment [4] relates to Mus musculus. Description: Antinociceptive activity in oxaliplatin-induced neuropathic pain 4r5CD-1 albino mouse model assessed as reduction in cold allodynia at 30 mg/kg, po cotreated with oxaliplatin on day 1 to 14 measured on day 7 and 15 by cold plate test. Format: functional, organism-based. An outline of the steps:
(§2)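 Male CD-1 mice (22–25 g) given oxaliplatin 2.4 mg/kg i.p. in 5% glucose on days 1-2, 5-9, 12-14. Compound suspended in CMC, 30 mg/kg p.o., given on the same schedule. Cold plate held at 4 °C ± 1 °C, 60 s cut-off. Latency to first hind-paw lifting or licking recorded on days 7 and 15, 24 h after the last dose. 10 mice per group over 2 sets, mean ± S.E.M.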

For experiment [5], the system named is Mus musculus. The experiment can be described thus: Antinociceptive activity in po dosed oxaliplatin-induced neuropathic pain 4r5CD-1 albino mouse model assessed as pain relief treated on day 15 post oxaliplatin treatment by cold plate test. Format: functional, organism-based. An outline of the steps: as §1
The test system of experiment [6] is Mus musculus. Description: Antinociceptive activity in oxaliplatin-induced 4r5CD-1 albino mouse assessed as […] pain relief at 30 mg/kg, po cotreated with oxaliplatin on day 1 to 14 measured up to 24 hrs post last on day 15 by cold plate test. Format: functional, organism-based. An outline of the steps: as §2
Experiment [7] has as its system Mus musculus. The experiment can be described thus: Effect on 2-AG level in brain of oxaliplatin-induced neuropathic pain 4r5CD-1 albino mouse model at 30 mg/kg, po measured at 1 hr post last dose on day 15 by LC-MS/MS analysis. The experiment is classed as functional, organism-based. The method, boiled down:
(§3)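 Mice received oxaliplatin 2.4 mg/kg i.p. plus compound 30 mg/kg p.o. or vehicle for 14 days. On day 15 they were decapitated 1 h after the last dose. Brain and spinal cord were washed in PBS and snap-frozen. 2-AG was quantified by LC-MS/MS.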

Experiment [8] concerns the target Cannabinoid receptor 2 (Homo sapiens) (UniProt P34972). The experiment can be described thus: Displacement of [3H]CP55,940 from human CB2 receptor expressed in CHOK1 cell membranes at 10 uM after 90 mins relative to control. The method, boiled down:
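Membranes expressing hCB1 or hCB2 were incubated in 50 mM Tris-HCl, 2.5 mM EDTA, 5 mM MgCl2 with fatty-acid-free BSA, pH 7.4. Incubation with compound and 0.5 nM [3H]CP55,940 for 90 min at 30 °C. Nonspecific binding defined with 10 µM […]. Samples were filtered on GF/B, washed twelve times with ice-cold buffer, and radioactivity counted.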
In general terms: Displacement assays read how much labelled ligand stays bound in the presence of the test substance.

Experiment [9] concerns Mus musculus. Description: Effect on 2-AG level in spinal cord of oxaliplatin-induced neuropathic pain 4r5CD-1 albino mouse model at 30 mg/kg, po measured at 1 hr post last dose on day 15 by LC-MS/MS analysis. The experiment is classed as functional, organism-based. The method, boiled down: as §3
Experiment [10] has as its system Mus musculus. The experiment can be described thus: Antinociceptive activity in oxaliplatin-induced neuropathic pain 4r5CD-1 albino mouse model assessed as reduction in licking latency at 30 mg/kg, po treated on day 15 post oxaliplatin treatment measure at 30 to 45 mins post dose by cold plate test. The experiment is classed as functional, organism-based. The method, boiled down: as §1

Experiment [11] has as its target T2, Fatty-acid amide hydrolase 1 (Homo sapiens) (UniProt O00519).
T2 sequence (whole entry): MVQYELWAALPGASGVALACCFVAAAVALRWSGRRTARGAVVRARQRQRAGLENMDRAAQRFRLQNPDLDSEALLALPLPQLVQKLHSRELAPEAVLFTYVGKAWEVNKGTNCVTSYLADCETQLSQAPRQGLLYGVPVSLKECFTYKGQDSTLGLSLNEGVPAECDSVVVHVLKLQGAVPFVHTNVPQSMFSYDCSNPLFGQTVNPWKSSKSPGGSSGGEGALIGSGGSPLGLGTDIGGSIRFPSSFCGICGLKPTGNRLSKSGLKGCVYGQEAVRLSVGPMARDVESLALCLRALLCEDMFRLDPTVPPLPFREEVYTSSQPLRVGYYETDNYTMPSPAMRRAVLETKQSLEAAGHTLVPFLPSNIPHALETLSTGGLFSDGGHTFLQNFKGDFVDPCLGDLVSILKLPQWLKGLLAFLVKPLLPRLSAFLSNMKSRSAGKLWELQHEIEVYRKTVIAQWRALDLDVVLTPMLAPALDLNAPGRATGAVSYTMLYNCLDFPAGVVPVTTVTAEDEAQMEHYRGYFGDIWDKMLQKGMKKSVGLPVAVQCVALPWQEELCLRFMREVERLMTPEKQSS
The experiment can be described thus: Inhibition of recombinant human FAAH using AMC arachidonoylamide as substrate at 10 uM after 30 mins by fluorescence assay relative to control. The method, boiled down: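 Human recombinant FAAH (0.9 µg/well) in 125 mM Tris pH 9.0 with 1 mM EDTA and 0.1 mg/ml BSA at room temperature. Substrate was AMC arachidonoylamide, final 10 µM. Compound range 200–0.0128 µM. Fluorescence (ex 340/em 460 nm) read after 30 min with no-enzyme blanks subtracted. IC50 from sigmoidal dose-response fit.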

Sequence of Cannabinoid receptor 2 (Homo sapiens) (P34972 whole entry): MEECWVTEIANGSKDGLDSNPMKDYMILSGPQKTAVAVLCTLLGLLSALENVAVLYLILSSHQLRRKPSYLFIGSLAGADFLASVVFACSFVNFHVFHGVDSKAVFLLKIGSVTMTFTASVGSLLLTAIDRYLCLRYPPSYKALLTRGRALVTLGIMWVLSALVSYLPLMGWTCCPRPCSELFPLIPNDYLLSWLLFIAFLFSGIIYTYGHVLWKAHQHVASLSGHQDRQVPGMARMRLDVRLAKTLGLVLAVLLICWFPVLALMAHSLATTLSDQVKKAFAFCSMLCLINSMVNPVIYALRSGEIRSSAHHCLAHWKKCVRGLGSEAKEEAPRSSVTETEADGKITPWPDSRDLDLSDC

As a reminder, the inhibition is the change of the read-out against control, counted positive when it falls. Take `Cc1cccc(Cn2nc(C(=O)N3CCC(Cc4ccccc4)CC3)cc2-c2ccc(O)cc2)c1`: the inhibition entry in experiment [1] and in [2] was “Active” in each case. Further, the result in [3], in [4], in experiment [6] and in experiment [10] was Active. Further, the Activity entry in experiment [5] is “Dose-dependent effect”. The outcome in [7] and in experiment [9] was inactive. Further, the figures for the inhibition in experiment [8] and in [11] were 35% and 7%, respectively.
